# Screens from PubChem BioAssay.
# An excerpt weighted towards active compounds, which were near 2.6% of everything screened.
# SENP1 FRET inh: blocks the human SENP1 SUMO protease catalytic domain. AID 624204. Q9P0U3. hit rate 0.21% among 360,000. inhibition, % at 10 µM. recombinant SENP1 catalytic domain, CyPet-SUMO1-YPet FRET cleavage;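 active = inhibition at least 30% at 10 µM, raw YFP signal under a set limit, fluorescence ratio 0.5 to 1.5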;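 also: 0% = enzyme with DMSO and 100% = no enzyme wells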
#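 Assay system: hSENP1 catalytic domain, recombinant. Amount: SENP1 enzyme, 20 pM final. Schedule: 50 min reaction, RT, dark. Technique: FRET, CFP and YFP emission. Control set: no-enzyme wells low, DMSO-plus-enzyme wells high control.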
# SENP8 block-1: blocks the human protease SENP8; Q96LD8; purified SENP8, Z-RLRGG-aminoluciferin cleavage, luminescence; inhibition, % at 10 µM; hit rate 1.2% among 330,000; in the data active = inhibition above about 50%
# SENP7 inh: inhibitors of human SENP7 protease; recombinant SENP7, Z-RLRGG-aminoluciferin luminescence, 40 min; AID 434973; inhibition, % at 5 µM; hit rate 1.5% among 330,000; Q9BQF6;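 active = inhibition above about 50% at the single test dose, limit read from the data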;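 also: plate controls were DMSO with enzyme for no effect and no enzyme buffer wells for full effect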
# SENP8 block-2: blocks human SENP8 cleavage of Nedd8 substrate; Q96LD8; recombinant SENP8, Nedd8 substrate fluorescence; inhibition, % at 20 µM; hit rate 0.64% among 360,000; AID 602440; in the data active = inhibition mostly above about 40%, no sharp cut-off; inactive = mostly below about 27%
# Platelet DG rel: platelet dense granule release activity; human platelet-rich plasma, SFLLRN dense granule ATP release, luminescence; inhibition, %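 (compounds screened at 7.5 µM in platelet-rich plasma)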; hit rate 0.22% among 300,000;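 active = mean replicate score, as percent of positive control, at or above 50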
# SENP6 block: blocks the human protease SENP6; inhibition, % at 10 µM; Recombinant SENP6 catalytic domain, aminoluciferin luminescence; hit rate 1.8% among 330,000;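 active = inhibition above about 50% at the single tested dose, limit read from the data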;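 also: plate controls were DMSO wells with enzyme for no effect and DMSO wells lacking enzyme for full effect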
# Target sequence (Q9GZR1 628-1112 limits assumed): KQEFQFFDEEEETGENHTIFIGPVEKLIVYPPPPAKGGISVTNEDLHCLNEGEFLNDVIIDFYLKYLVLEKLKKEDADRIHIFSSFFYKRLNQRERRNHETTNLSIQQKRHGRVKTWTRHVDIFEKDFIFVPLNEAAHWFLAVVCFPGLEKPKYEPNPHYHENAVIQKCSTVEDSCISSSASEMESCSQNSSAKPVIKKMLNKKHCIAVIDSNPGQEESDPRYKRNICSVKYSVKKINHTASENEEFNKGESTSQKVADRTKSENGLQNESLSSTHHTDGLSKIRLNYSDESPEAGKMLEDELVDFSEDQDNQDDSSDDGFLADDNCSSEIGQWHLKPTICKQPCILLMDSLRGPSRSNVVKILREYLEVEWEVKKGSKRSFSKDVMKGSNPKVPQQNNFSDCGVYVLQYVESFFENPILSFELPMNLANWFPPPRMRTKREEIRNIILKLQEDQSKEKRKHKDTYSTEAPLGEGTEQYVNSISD
# SENP8 inh conf: SENP8 (human) inhibition, single concentration confirmation | shares compounds with SENP8 block-2 | purified SENP8, Nedd8-AMC/pro-Nedd8 cleavage fluorescence, 30 min | inhibition, % at 25 µM | hit rate 15% among 1,400 | AID 624319; in the data active = inhibition mostly above about 39%, no sharp cut-off; inactive = mostly below about 34%
# * = called active by the depositor; nt = no result shown.
SMILES,SENP1 FRET inh,SENP8 block-1,SENP7 inh,SENP8 block-2,Platelet DG rel,SENP6 block,SENP8 inh conf
Cc1cc(-c2csc(N)n2)c(C)n1C,7.4,6.1,8.7,43.1*,-1.3,0.5,15.8
Nc1cc(=O)nc2cn[nH]n12,-0.7,nt,nt,2.8,nt,nt,nt
Cc1ccc(S(=O)(=O)N(C)c2ccccc2C(=O)Nc2c(F)cccc2F)cc1,0.6,-2.3,3.4,3.7,1.0,-6.1,nt
Cc1onc(-c2c(Cl)cccc2Cl)c1C(=O)N=S(C)(=O)c1ccccc1 (stereo not given),2.2,-4.4,2.4,40.8*,13.2,-6.9,8.1
CC1=C(SCCC#N)S/C(=C2\SC(C)=C(SCCC#N)S2)S1,0.0,2.4,2.7,45.5*,1.2,-5.9,69.3*
CC(=O)Nc1ccc(S(=O)(=O)N(C)CC(=O)NNc2c(F)c(F)cc(F)c2F)cc1,1.9,7.0,15.0,14.7,nt,12.8,nt
COc1ccc(C(=O)O/N=C2\CCCc3nonc32)cc1,3.2,1.5,0.1,17.8,-14.4,-4.0,nt
Cc1ccc(C)c(NS(=O)(=O)c2cc3c4c(c2)CC(=O)N4CCC3)c1,1.0,-2.6,0.3,6.1,3.7,2.8,nt
CC1CCc2nc(NC(=O)Nc3ccc4c(c3)OCO4)sc2C1 (stereo not given),2.7,1.6,2.1,42.1*,2.5,-7.8,9.3
Oc1ccc(/C=N/Nc2cc(N3CCOCC3)nc(N3CCOCC3)n2)cc1O,-6.5,-0.6,14.2,-98.0,3.5,23.7,nt
COc1ccc(CNC(=O)O[C@H]2C[C@@H]3C(=O)N(c4ccccc4)C(=O)[C@@H]3[C@@H]3CN(S(=O)(=O)c4ccc(C)cc4)C[C@]23O)cc1OC,0.3,nt,nt,-0.4,nt,nt,nt
Cc1cccc(CSc2nc3c(c(-c4cccs4)c2C#N)CN(C)CC3)c1,17.9,5.7,0.9,39.5*,-10.3,-3.0,4.2
C/C(=C\C(=O)c1ccc(C)o1)Nc1ccc2c(c1)OCO2,-15.1,-12.7,-2.2,47.1*,1.4,-8.9,37.5
COC(=O)c1ccccc1NC(=S)NC(=O)c1ccc2c(c1)OCO2,3.5,-0.4,-6.4,-393.8,-0.7,4.8,nt
CC12CC3(C)CC(C)(C1)CC(C(=O)NC(=S)N1CCCC1)(C2)C3,-0.6,-0.5,-11.8,2.7,7.6,-13.9,nt
O=C(O)CCCCNS(=O)(=O)c1ccc(Cl)c(C(F)(F)F)c1,1.0,-4.9,-1.3,42.5*,-1.0,-5.4,8.1
Cc1onc(-c2c(Cl)cccc2Cl)c1C(=O)c1ccccc1,1.9,-7.3,-1.1,12.8,5.4,-41.3,nt
CCn1c2ccc(C)cc2c2nnc(NN)nc21,0.4,0.4,8.3,68.9*,11.0,3.8,20.9
CSc1cccc(NC(=S)N(CCCN2CCCC2)Cc2cccs2)c1,1.3,0.7,-4.7,45.7*,-3.8,-2.1,-3.8
CCN(CC)c1ccc(NC(=O)c2ccc(Br)o2)cc1,0.6,12.8,27.4,11.5,1.7,-15.8,nt
O=C(O)[C@@H]1[C@@H]2C[C@@H]2CN1c1ncccc1[N+](=O)[O-],-8.6,-4.4,5.3,-16.0,0.2,0.9,nt
Cc1ccc(CSc2nnc(SCC(=O)N/N=C/c3c[nH]c4ccccc34)s2)cc1,1.0,nt,nt,12.3,-0.9,nt,nt
CCC(=O)Nc1cccc(-c2ccc(N3CCN(C)CC3)nn2)c1,1.0,-6.4,2.7,6.9,-23.2,-1.5,nt
COc1ccc(/C=N/Nc2nnc(C)n2N)cc1OC,1.6,-5.4,-0.5,41.3*,17.4,10.5,18.4
COc1cccc(-c2ccc(-c3noc(-c4cccs4)n3)c(OC)n2)c1,0.3,2.7,-2.9,-464.2,12.1,-23.2,nt
O=C(O)c1ccccc1/C=N/NC(=S)NC1CCCCC1,0.5,8.0,6.7,46.4*,0.0,1.9,0.8
O=C(Cn1nc(Cc2ccncc2)c2ccccc2c1=O)N1CCc2ccccc2C1,-2.9,12.5,10.0,83.7*,nt,30.6,93.5*
NC(=NC1CCCCC1)c1ccc([N+](=O)[O-])cc1,1.3,7.6,3.3,41.7*,nt,-7.0,5.3
